“And” between values parts separate entries of the source, which are not always exact repeats. Equal values may be shown once.
Experiments:
Type in all cases: physicochemical
[1] = Absorption spectroscopy of bacteriochlorins; details: for Bmax abs / IQy/IB / Qy abs / Qy abs fwhm / ∑Qy/∑B: room temperature; for bathochromic shift in the Qy band relative to that for B2: in DMF or water
[2] = Fluorescence emission spectroscopy of bacteriochlorins; details: for Qy em / Qy em fwhm: room temperature
How it was run: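 Absorption and fluorescence spectra were recorded at room temperature in DMF and in […] water (one analogue in DMSO). The Qy/B ratio is the ratio of integrated Qy to integrated B absorption intensity. The Stokes shift is the Qy fluorescence maximum minus the Qy absorption peak.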

[3] = Water solubility / aggregation by absorption versus concentration in water; details: neat deionized water, 1000-fold concentration range (∼200–700 µM to ∼0.20–0.70 µM)
How it was run: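 Absorption spectra were taken in neat deionized water over a ~1000-fold concentration range (~200–700 µM to ~0.20–0.70 µM). Pathlength was changed reciprocally ([…]), and spectra were normalized at the Qy band. Concentration was calculated from absorbance in the 1-cm cuvette assuming ε(Qy) = 120,000 M−1cm−1.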

[4] = Excited-state photophysical properties; details: for Φf (fluorescence quantum yield) / Φisc (intersystem crossing yield) / τS (lifetime of lowest singlet excited state) / kf^−1 / kic^−1 / kisc^−1 / Φic (internal conversion yield): room temperature; for kf^−1 / kic^−1 / kisc^−1: kx = Φx/τS; for Φic (internal conversion yield): Φic = 1 - Φf - Φisc

Row | Substance | Bmax abs ([1]; DMF) | IQy/IB ([1]; DMF) | Qy abs ([1]; DMF) | Qy abs fwhm ([1]; DMF) | ∑Qy/∑B ([1]; DMF) | Bmax abs ([1]; water with 5% DMF as cosolvent) | IQy/IB ([1]; water with 5% DMF as cosolvent) | Qy abs ([1]; water with 5% DMF as cosolvent) | Qy abs fwhm ([1]; water with 5% DMF as cosolvent) | ∑Qy/∑B ([1]; water with 5% DMF as cosolvent) | Qy em ([2]; DMF) | Qy em fwhm ([2]; DMF) | Qy em ([2]; water with 5% DMF as cosolvent) | Qy em fwhm ([2]; water with 5% DMF as cosolvent) | Φf (fluorescence quantum yield) ([4]; DMF) | Φisc (intersystem crossing yield) ([4]; DMF) | τS (lifetime of lowest singlet excited state) ([4]; DMF) | kf^−1 ([4]; DMF) | kic^−1 ([4]; DMF) | kisc^−1 ([4]; DMF) | also measured
1 | 2,12-Bis[3,5-bis(3,6,9,12,15,18,21,24-octaoxahexacosanyl-26-amidomethyl)phenyl]-15^2-N-(3-carboxypropyl)-3-methoxycarbonyl-5-methoxy-8,8,18,18-tetramethylbacteriochlorin-13,15-dicarboimide [B5] | 375 nm | 0.78 | 808 nm | 32 nm | 0.50 | 376 nm | 0.50 | 819 nm | 36 nm | 0.38 | 819 nm | 35 nm | 834 nm | 44 nm | 0.13 | 0.29 | 1.7 ns and 1.70 ns | 13 ns | 3 ns | 6 ns | bathochromic shift of the Qy absorption band compared to B4 and II ([1]; DMF and water): ~50 nm; (Stokes) shift of Qy fluorescence maximum from Qy absorption peak ([2]; DMF): 11 nm; (Stokes) shift of Qy fluorescence maximum from Qy absorption peak ([2]; water): 15 nm; aggregation in water from absorption versus concentration [3]: obvious band broadening indicating some degree of aggregation; difference in kf between the two media (DMF and water) ([4]; DMF versus water): 6.5 fold; Φic (internal conversion yield) ([4]; DMF): 0.58; reduction of Φf in water vs DMF [4]: 87%; Φf (fluorescence quantum yield) ([4]; water with 5% DMF as cosolvent): 0.017; Φisc (intersystem crossing yield) ([4]; water with 5% DMF as cosolvent): 0.08; τS (lifetime of lowest singlet excited state) ([4]; water with 5% DMF as cosolvent): 1.4 ns and 1.40 ns; kf^−1 ([4]; water with 5% DMF as cosolvent): 84 ns; kic^−1 ([4]; water with 5% DMF as cosolvent): 2 ns; kisc^−1 ([4]; water with 5% DMF as cosolvent): 18 ns; Φic (internal conversion yield) ([4]; water with 5% DMF as cosolvent): 0.90
2 | 2,12-Bis[3,5-bis(11-methoxy-3,6,9-trioxaundecylamidomethyl)phenyl]-15-(7-carboxy-1-heptyl)-3,13-dimethoxycarbonyl-5-methoxy-8,8,18,18-tetramethylbacteriochlorin [B4] | 377 nm | 0.63 | 754 nm | 30 nm | 0.55 | 368 nm | 0.62 | 753 nm | 32 nm | 0.52 | 760 nm | 31 nm | 759 nm | 33 nm | 0.12 | 0.33 | 3.46 ns | 28 ns | 6 ns | 10 ns | bathochromic shift in the Qy band relative to that for B2 [1]: ~28 nm; Φic (internal conversion yield) ([4]; DMF): 0.55; reduction of Φf in water vs DMF [4]: 71%; Φf (fluorescence quantum yield) ([4]; water with 5% DMF as cosolvent): 0.035; Φisc (intersystem crossing yield) ([4]; water with 5% DMF as cosolvent): 0.31; τS (lifetime of lowest singlet excited state) ([4]; water with 5% DMF as cosolvent): 3.21 ns; kf^−1 ([4]; water with 5% DMF as cosolvent): 92 ns; kic^−1 ([4]; water with 5% DMF as cosolvent): 5 ns; kisc^−1 ([4]; water with 5% DMF as cosolvent): 10 ns; Φic (internal conversion yield) ([4]; water with 5% DMF as cosolvent): 0.65
3 | 3,13-Dimethoxycarbonyl-2,12-bis[3,5-bis(3,6,9,12,15,18,21,24-octaoxahexacosanyl-26-amidomethyl)phenyl]-5-methoxy-8,8,18,18-tetramethylbacteriochlorin [II] | 373 nm | 0.79 | 750 nm | 24 nm | 0.42 | 369 nm | 0.75 | 751 nm | 26 nm | 0.40 | 756 nm | 27 nm | 760 nm | 31 nm | 0.11 | 0.32 | 3.02 ns | 27 ns | 5 ns | 9 ns | bathochromic shift in the Qy band relative to that for B2 [1]: ~25 nm; (Stokes) shift of Qy fluorescence maximum from Qy absorption peak ([2]; water): 8–9 nm; Φic (internal conversion yield) ([4]; DMF): 0.57; reduction of Φf in water vs DMF [4]: 29%; Φf (fluorescence quantum yield) ([4]; water with 5% DMF as cosolvent): 0.078; Φisc (intersystem crossing yield) ([4]; water with 5% DMF as cosolvent): 0.31; τS (lifetime of lowest singlet excited state) ([4]; water with 5% DMF as cosolvent): 2.96 ns; kf^−1 ([4]; water with 5% DMF as cosolvent): 38 ns; kic^−1 ([4]; water with 5% DMF as cosolvent): 5 ns; kisc^−1 ([4]; water with 5% DMF as cosolvent): 10 ns; Φic (internal conversion yield) ([4]; water with 5% DMF as cosolvent): 0.61
4 | 15-[4-(3-Carboxyethyl)phenyl]-3,13-dimethoxycarbonyl-2,12-bis[3,5-bis(3,6,9,12,15,18,21,24-octaoxahexacosanyl-26-amidomethyl)phenyl]-5-methoxy-8,8,18,18-tetramethylbacteriochlorin [B3] | 375 nm | 0.74 | 741 nm | 23 nm | 0.52 | 374 nm | 0.81 | 742 nm | 24 nm | 0.57 | 748 nm | 27 nm | 750 nm | 28 nm | 0.21 | 0.47 | 3.27 ns | 15 ns | 10 ns | 7 ns | bathochromic shift in the Qy band relative to that for B2 [1]: ~16 nm; (Stokes) shift of Qy fluorescence maximum from Qy absorption peak ([2]; water): 8–9 nm; Φic (internal conversion yield) ([4]; DMF): 0.32; reduction of Φf in water vs DMF [4]: 38%; Φf (fluorescence quantum yield) ([4]; water with 5% DMF as cosolvent): 0.13; Φisc (intersystem crossing yield) ([4]; water with 5% DMF as cosolvent): 0.45; τS (lifetime of lowest singlet excited state) ([4]; water with 5% DMF as cosolvent): 3.39 ns; kf^−1 ([4]; water with 5% DMF as cosolvent): 27 ns; kic^−1 ([4]; water with 5% DMF as cosolvent): 8 ns; kisc^−1 ([4]; water with 5% DMF as cosolvent): 8 ns; Φic (internal conversion yield) ([4]; water with 5% DMF as cosolvent): 0.42
